Experimental data of several laboratories.
Lines come from different studies, so protocols differ.
Target: TGF-beta receptor type-2 (TGFBR2, Homo sapiens, UniProt P37173)

O=C(NCCCN1CCOCC1)c1ccc(Nc2nccc(-c3cc4ccccc4s3)n2)cc1
remaining binding (binding; competition with immobilised ligand; 1 µM): 64%

CNC(=O)[C@@H]1CC[C@@H](n2c(-c3ccc4cnccc4c3)nc3ccc(C(=O)NCc4cccc(C(N)=O)c4)cc32)C1
remaining binding (binding; competition with immobilised ligand; 1 µM): 100%

c1cnn2ncc(-c3ccnc(N4CCC45COC5)n3)c2c1
remaining binding (binding; 1 µM): 36%

CO[C@@H](C)c1c(Nc2ccc([C@@H](N(C)C(=O)C3CCS(=O)(=O)CC3)C(F)(F)F)cc2)cnc2cc(Cl)nn12
remaining binding (cell-free assay; competition with immobilised ligand; 1 µM): 100%

O=C(NCCCN1CCOCC1)c1ccc(Nc2ncc(Cl)c(-c3ccc(Cl)s3)n2)cc1
remaining binding (binding; competition with immobilised ligand; 1 µM): 100%

O=C(NCC1CCOCC1)c1n[nH]cc1NC(=O)c1c(F)cccc1F
remaining binding (binding; competition with immobilised ligand; 1 µM): 100%

c1cncc(-c2cccc(Nc3nccc(NC4CCCCC4)n3)c2)c1
remaining binding (binding; competition with immobilised ligand; 10 µM): 30%

CN(C)c1nccc(-c2cnc3ncccn23)n1
remaining binding (binding; 1 µM): 76%

CC1=C(C#N)[C@@H](c2ccc3[nH]nc(C)c3c2)C(C#N)=C(c2ccc(Cl)cc2)N1
remaining binding (cell-free assay; competition with immobilised ligand; 1 µM): 74.6%

C[C@@H]1CCN(c2nccc(-c3cnn4ncccc34)n2)C1
remaining binding (binding; 1 µM): 100%

O=C1CCc2cc(Nc3cc(OC4CCOCC4)c([N+](=O)[O-])cc3Cl)ccc2N1
remaining binding (cell-free assay; competition with immobilised ligand; 1 µM): 98%

C[C@@H](c1ccc(-n2cnc3c(N)ncnc32)cc1)N1CCc2nn(C)c(Cc3ccccc3)c2C1=O
remaining binding (binding; competition with immobilised ligand; 0.1 µM): 84%

N[C@H]1CCN(c2nccc(-c3cnn4ncccc34)n2)C1
remaining binding (binding; 1 µM): 86%

CNCc1ccccc1-c1csc([C@H](C)Nc2nc(C)nc3cc(OC)c(OC)cc23)c1
remaining binding (cell-free assay; competition with immobilised ligand; 1 µM): 97%

O=C(c1ccc(Nc2nccc(-c3cc4ccccc4s3)n2)cc1)N1CCC(N2CCCC2)CC1
remaining binding (binding; competition with immobilised ligand; 1 µM): 88%

CN(C)c1ncc(F)c(-c2cnn3ncccc23)n1
remaining binding (binding; 1 µM): 100%

COc1ncc2cc3ccccc3nc2c1C#N
remaining binding (cell-free assay; competition with immobilised ligand; 5 µM): 100%

COc1cc(-c2cn(C3CCc4c(F)cccc4N(CC(F)(F)F)C3=O)nn2)ccc1-n1cnc(C)c1 (stereo not drawn)
remaining binding (cell-free assay; competition with immobilised ligand; 1 µM): 100%

CCN1CCN(Cc2ccc(C(=O)Nc3ccc(C)c(Oc4ccc5c(c4)CC(=O)N5)c3)cc2C(F)(F)F)CC1
remaining binding (binding; competition with immobilised ligand; 1 µM): 100%

O=C(NS(=O)(=O)c1ccc(NCC2CCOCC2)c([N+](=O)[O-])c1)c1ccc(N2CCN(Cc3ccc(C(F)(F)F)cc3-c3ccc(Cl)cc3)CC2)cc1Oc1cnc2[nH]ccc2c1
remaining binding (cell-free assay; competition with immobilised ligand; 1 µM): 76%

CC1CCCN1c1nccc(-c2cnn3ncccc23)n1 (stereo not drawn)
remaining binding (binding; 1 µM): 100%
